Data reported in ChEMBL document CHEMBL1135746, “Structure-activity relationships of the antimalarial agent artemisinin. 7. Direct modification of (+)-artemisinin and in vivo antimalarial screening of new, potential preclinical antimalarial candidates” (J Med Chem, 2002).
In brackets after ≈: the same amount, converted by molar mass. Several values for one entry are separate records, joined by “and”; a condition that tells them apart may be missing. Identical values can stand only once.

How the values were obtained:
[1] = system: Plasmodium berghei; experiment: (§1) Effective dose ED90 against Plasmodium berghei N in mice (Mus musculus) malaria model after oral administration; assay type: functional
How it was run: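 Peters' 4-day test: two batches of five male random-bred Swiss albino mice (18-22 g) were inoculated i.v. with 2 × 10⁶ P. berghei N-parasitized RBC. Drug was given once daily for four consecutive days. Compounds were dissolved in DMSO, then diluted in water for subcutaneous or oral dosing. Parasitemia was read the day after the last treatment.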

[2] = system: Plasmodium berghei; experiment: Effective dose ED90 against Plasmodium berghei N in mice (Mus musculus) malaria model after subcutaneous administration; assay type: functional
[3] = system: Plasmodium berghei; experiment: Effective dose ED50 against Plasmodium berghei N in mice (Mus musculus) malaria model after subcutaneous administration; assay type: functional; details: for ED50: Plasmodium berghei, sc, read-out: ED50
[4] = system: Plasmodium berghei; experiment: Effective dose […] against Plasmodium berghei N in a mice (Mus musculus) malaria model after oral dose; assay type: functional
[5] = system: Plasmodium yoelii; experiment: Effective subcutaneous dose ED50 against Plasmodium yoelii sspNS; assay type: functional; details: sc
[6] = system: Plasmodium yoelii; experiment: Effective subcutaneous dose ED90 against Plasmodium yoelii sspNS; assay type: functional; details: Plasmodium yoelii, sc; read-out: ED90
[7] = system: Plasmodium falciparum; experiment: Inhibitory activity against Plasmodium falciparum D6; assay type: functional, organism-based
How it was run: (§2)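 Parasitized human red blood cells were used in short-term microtitre cultures. Compounds were dissolved in DMSO and diluted 400-fold in culture medium with plasma, giving a starting concentration of at least 12 500 ng/mL. Activity was measured as inhibition of parasite uptake of a radiolabelled nucleic acid precursor.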

[8] = system: Plasmodium falciparum; experiment: Inhibitory activity against Plasmodium falciparum K1; assay type: functional, organism-based
[9] = system: Plasmodium falciparum; experiment: Inhibitory activity against Plasmodium falciparum NF54; assay type: functional, organism-based
[10] = system: Plasmodium falciparum; experiment: Inhibitory activity against Plasmodium falciparum W2; assay type: functional, organism-based; how it was run: as §2
[11] = system: Plasmodium yoelii; experiment: Effective dose ED90 against Plasmodium yoelii sspNS on subcutaneous dose; assay type: functional; details: sc
[12] = system: Plasmodium yoelii; experiment: Effective dose after oral administration against Plasmodium yoelii sspNS for 50%inhibition in presence of DMSO; assay type: functional
[13] = system: Plasmodium berghei; experiment: Effective dose ED90 against Plasmodium berghei N in mice (Mus musculus) malaria model after peroral administration; assay type: functional; details: po
[14] = system: Plasmodium yoelii; experiment: Effective subcutaneous dose ED50 in SSV against Plasmodium yoelii sspNS; assay type: functional; details: sc
[15] = system: Plasmodium yoelii; experiment: Effective subcutaneous dose ED90 in SSV against Plasmodium yoelii sspNS; assay type: functional; details: sc
[16] = system: Plasmodium yoelii; experiment: Effective dose after oral administration against Plasmodium yoelii sspNS for 90%inhibition in presence of DMSO; assay type: functional
[17] = system: Plasmodium berghei; experiment: Antimalarial activity in Plasmodium berghei infected mice (Mus musculus) at 8 mg/kg/day peroral dose; assay type: functional; details: route oral
How it was run: (§3)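 CD-1 mice (16-18 g), quarantined 2 weeks, then infected with P. berghei (Thompson test). Treatment was given on days 3-5 postinfection. Subcutaneous dosing was a single injection; oral dosing was by gavage of a peanut-oil suspension. Groups of 5 mice were used. Survival was scored out of 5 and parasitemia was followed up to 60 days postinfection.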

[18] = system: Plasmodium berghei; experiment: Antimalarial activity in Plasmodium berghei infected mice (Mus musculus) after 128 mg/kg/day subcutaneous dose; assay type: functional; how it was run: as §3
[19] = system: Plasmodium berghei; experiment: Antimalarial activity in Plasmodium berghei infected mice (Mus musculus) at 32 mg/kg/day subcutaneous dose; assay type: functional; how it was run: as §3
[20] = system: Plasmodium berghei; experiment: Antimalarial activity in Plasmodium berghei infected mice (Mus musculus) at 8 mg/kg/day subcutaneous dose; assay type: functional; how it was run: as §3
[21] = system: Plasmodium berghei; experiment: Antimalarial activity in Plasmodium berghei infected mice (Mus musculus) at 128 mg/kg/day peroral dose; assay type: functional; details: route oral; how it was run: as §3
[22] = system: Plasmodium berghei; experiment: Antimalarial activity in Plasmodium berghei infected mice (Mus musculus) at 32 mg/kg/day peroral dose; assay type: functional; details: route oral; how it was run: as §3
[23] = system: Plasmodium berghei; experiment: as §1; assay type: functional; remark: listed apart in the source
[24] = system: Plasmodium yoelii; experiment: Effective subcutaneous dose ED90 against Plasmodium yoelii NS; assay type: functional
[25] = system: Plasmodium berghei; experiment: Effective dose ED50 against Plasmodium berghei N in mice (Mus musculus) malaria model after peroral administration; assay type: functional; details: Plasmodium berghei, po; read-out: ED50
[26] = system: Plasmodium yoelii; experiment: Effective oral dose ED50 in DMSO against Plasmodium yoelii sspNS; assay type: functional
[27] = system: Plasmodium yoelii; experiment: Effective dose ED50 against Plasmodium yoelii sspNS in presence of SSV; assay type: functional
[28] = system: Plasmodium yoelii; experiment: Effective oral dose ED90 in DMSO against Plasmodium yoelii sspNS; assay type: functional
[29] = system: Plasmodium yoelii; experiment: Effective oral dose ED90 in SSV against Plasmodium yoelii sspNS; assay type: functional
[30] = Plasmodium berghei, sc, read-out: ED90

Compound	ED90 [2, 30]	ED50 [3]	ED50 [5]	IC50 [7]	IC50 [8]	IC50 [9]	IC50 [10]	ED90 [13]	Activity [17]	Activity [18]	Activity [19]	Activity [20]	Activity [21]	Activity [22]	ED50 [25]	further results
OC(c1cc(C(F)(F)F)nc2c(C(F)(F)F)cccc12)C1CCCCN1 (centres undefined) [MEFLOQUINE]	2.3 mg/kg	1.1 mg/kg	2.3 mg/kg	–	–	–	–	–	–	–	–	–	–	–	–	ED90 [1]: 5.1 mg/kg; ED50 [4]: 3.3 mg/kg; ED90 [6]: 6 mg/kg
C[C@@H]1CC[C@H]2[C@@H](CCCc3ccc(C(F)(F)F)cc3)CO[C@@H]3OC4(C)CC[C@@H]1[C@]32OO4 (single isomer, unassigned)	–	0.44 mg/kg	0.67 mg/kg	0.0281 µg/mL (≈ 0.0639 µM)	0.0395 µg/mL (≈ 0.0898 µM)	0.102 µg/mL (≈ 0.23 µM)	0.058 µg/mL (≈ 0.132 µM)	–	–	–	–	–	–	–	–	ED90 [2]: 0.8 mg/kg and 2.1 mg/kg; ED90 [11]: 1.25 mg/kg
C[C@@H]1CC[C@H]2[C@@H](CCCc3cc(F)cc(F)c3)CO[C@@H]3OC4(C)CC[C@@H]1[C@]32OO4 (single isomer, unassigned)	2 mg/kg	1.3 mg/kg	–	0.00082 µg/mL (≈ 0.00201 µM)	0.0032 µg/mL (≈ 0.00783 µM)	–	0.0065 µg/mL (≈ 0.0159 µM)	5.7 mg/kg	–	–	–	–	–	–	–	ED50 [12]: 2.3 mg/kg; ED50 [14]: 2.2 mg/kg; ED90 [15]: 6.5 mg/kg; ED90 [16]: 7.5 mg/kg
C[C@@H]1CC[C@H]2[C@@H](CCCc3ccc(Cl)c(Cl)c3)CO[C@@H]3OC4(C)CC[C@@H]1[C@]32OO4 (single isomer, unassigned)	–	–	–	–	–	–	–	–	0	5	5	0	5	5	–	–
C[C@@H]1CC[C@H]2[C@@H](CCCc3ccccc3)CO[C@@H]3OC4(C)CC[C@@H]1[C@]32OO4 (single isomer, unassigned)	–	–	–	0.0009 µg/mL (≈ 0.00242 µM)	–	–	–	–	0	5	5	0	5	4	–	ED90 [23]: 3.4; ED90 [3]: 1; ED90 [24]: 0.9
C=C[C@H]1CN2CC[C@H]1C[C@H]2[C@H](O)c1ccnc2ccc(OC)cc12 [QUININE]	1050 mg/kg	83 mg/kg	–	0.16 µg/mL (≈ 0.492 µM)	–	0.00908 µg/mL (≈ 0.028 µM)	0.15 µg/mL (≈ 0.462 µM)	118 mg/kg	–	–	–	–	–	–	71 mg/kg	–
C[C@@H]1CC[C@H]2[C@@H](CCCc3cccc(C(F)(F)F)c3)CO[C@@H]3OC4(C)CC[C@@H]1[C@]32OO4 (single isomer, unassigned)	0.75 mg/kg	0.4 mg/kg	0.6 mg/kg	0.00848 µg/mL (≈ 0.0193 µM)	0.012 µg/mL (≈ 0.0272 µM)	0.0356 µg/mL (≈ 0.0808 µM)	0.0303 µg/mL (≈ 0.0688 µM)	4.4 mg/kg	–	–	–	–	–	–	1.25 mg/kg	ED90 [11]: 1 mg/kg
C[C@@H]1CC[C@H]2[C@@H](C)C(=O)O[C@@H]3O[C@@]4(C)CC[C@@H]1[C@]32OO4 [ARTEMISININ]	–	–	–	–	–	–	–	–	0	5	3	0	0	0	–	–
C[C@@H]1CC[C@H]2[C@@H](CCCc3cc(C(F)(F)F)cc(C(F)(F)F)c3)CO[C@@H]3OC4(C)CC[C@@H]1[C@]32OO4 (single isomer, unassigned)	1.7 mg/kg	0.9 mg/kg	–	0.00078 µg/mL (≈ 0.00153 µM)	0.00406 µg/mL (≈ 0.00798 µM)	–	0.00711 µg/mL (≈ 0.014 µM)	5 mg/kg	–	–	–	–	–	–	2.6 mg/kg	ED50 [26]: 1.5 mg/kg; ED50 [27]: 4.2 mg/kg; ED90 [28]: 3.6 mg/kg; ED90 [29]: 12 mg/kg
